Test results as given in ChEMBL document CHEMBL3352816, “Synthesis and antiproliferative activity of imidazo[2,1-b][1,3,4]thiadiazole derivatives” (Bioorg Med Chem Lett, 2014).
The source made the active and inactive calls. The rule behind the calls is not given here.

How the values were obtained:
[1] = Growth inhibition of human Ovarian cancer cells; type: functional; settings: Cancer cell lines
[2] = Growth inhibition of human Leukemia cells; type: functional; settings: for GI50 / TGI: Leukemia cell
[3] = Growth inhibition of human Prostate cancer cells; type: functional; settings: Cancer cell lines
[4] = Growth inhibition of human NSCLC cells; type: functional
[5] = Growth inhibition of human Melanoma cells; type: functional; settings: Melanoma cell
[6] = Growth inhibition of human CNS cancer cells; type: functional; settings: Cancer cell lines
[7] = Growth inhibition of human Renal cancer cells; type: functional; settings: Cancer cell lines
[8] = Growth inhibition of human Breast cancer cells; type: functional; settings: Cancer cell lines
[9] = Growth inhibition of human Colon cancer cells; type: functional; settings: Cancer cell lines; for CC50: read-out: LC50 (the source's name)
REH [10] = assay: Cytotoxicity against human REH cells assessed as reduction in cell viability at 10 to 250 uM after 24 to 72 hrs by trypan blue exclusion assay; type: functional, cell-based
Summary of the method: (§1)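 Reh, K562 and Nalm6 leukemic cells were treated with 10, 50, 100 and 250 µM or with 0.1, 0.5, 1, 5 and 10 µM (compounds dissolved in DMSO). Viability was scored by trypan blue after 24, 48 and 72 h. DMSO-treated cells served as vehicle control.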

REH [11] = assay: Cytotoxicity against human REH cells assessed as reduction in cell viability at 100 to 250 uM after 48 to 72 hrs by MTT assay; type: functional, cell-based
Summary of the method: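 MTT viability read-out in leukemic cells treated with 10, 50, 100 and 250 µM or with 0.1, 0.5, 1, 5 and 10 µM. Cells harvested after 48 and 72 h. Compounds dissolved in DMSO.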

NALM-6 = assay: Cytotoxicity against human NALM6 cells assessed as reduction in cell viability at 10 to 250 uM after 24 to 72 hrs by trypan blue exclusion assay; type: functional, cell-based; summary of the method: as §1
K562 = assay: Cytotoxicity against human K562 cells assessed as reduction in cell viability at 10 to 250 uM after 24 to 72 hrs by trypan blue exclusion assay; type: functional, cell-based; summary of the method: as §1

`O=[N+]([O-])c1ccc(-c2nc3sc(Cc4ccccc4)nn3c2Br)cc1` gave a GI50 [1] of 6.3 µM, a TGI [1] of 83.2 µM and a GI50 [2] of 69.2 µM. The GI50 [3] was 42.7 µM, the GI50 [4] was 12.6 µM and the TGI [4] was 56.2 µM. It also gave a GI50 [5] of 40.7 µM, a GI50 [6] of 3.4 µM and a TGI [6] of 47.9 µM. The GI50 [7] was 3.7 µM, the TGI [7] was 64.6 µM and the GI50 [8] was 17.4 µM. It also gave a TGI [8] of 79.4 µM, a GI50 [9] of 52.5 µM and a TGI [9] of 83.2 µM.
`O=Cc1c(-c2ccc([N+](=O)[O-])cc2)nc2sc(Cc3ccccc3)nn12` showed a GI50 [1] of 4.1 µM, a TGI [1] of 39.8 µM and an LC50 (concentration causing 50% net cell kill) [2] of 69.2 µM. It also gave a GI50 [2] of 5.9 µM, a TGI [2] of 26.3 µM and a GI50 [3] of 3 µM. The TGI [3] was 50.1 µM, the GI50 [4] was 2.9 µM and the LC50 (concentration killing 50% of cells) [4] was 95.5 µM. It also gave a TGI [4] of 45.7 µM, a GI50 [5] of 3.7 µM and a TGI [5] of 42.7 µM. The GI50 [6] was 2.9 µM, the LC50 [6] was 83.2 µM and the TGI [6] was 26.9 µM. The GI50 [7] was 3.7 µM, the TGI [7] was 58.9 µM and the GI50 [8] was 2.8 µM. For the same molecule, the LC50 [8] was 83.2 µM, the TGI [8] was 26.3 µM and the GI50 [9] was 3.1 µM. It also gave a TGI [9] of 31.6 µM and a CC50 [9] of 85.1 µM.
Work on `CO[C@H]1/C=C/O[C@@]2(C)Oc3c(C)c(O)c4c(O)c(cc(O)c4c3C2=O)NC(=O)/C(C)=C\C=C\[C@H](C)[C@H](O)[C@@H](C)[C@@H](O)[C@@H](C)[C@H](OC(C)=O)[C@@H]1C` [RIFAMYCIN] yielded a GI50 [1] of 18.6 µM, a GI50 [2] of 3.2 µM and a GI50 [3] of 10 µM. The GI50 [4] was 14.5 µM, the GI50 [5] was 15.5 µM and the GI50 [6] was 21.4 µM. For the same molecule, the GI50 [7] was 15.9 µM, the GI50 [8] was 16.6 µM and the GI50 [9] was 10 µM.
Molecule `COc1ccc(-c2nc3sc(Cc4ccccc4)nn3c2SC#N)cc1` has a GI50 [1] of 5.6 µM, a TGI [1] of 56.2 µM and a GI50 [2] of 3.6 µM. For the same molecule, the TGI [2] was 72.4 µM, the GI50 [4] was 4.6 µM and the LC50 (concentration killing 50% of cells) [4] was 83.2 µM. It also gave a TGI [4] of 52.5 µM, a GI50 [5] of 5.8 µM and an LC50 [5] of 89.1 µM. The TGI [5] was 77.6 µM, the GI50 [6] was 3.9 µM and the TGI [6] was 55 µM. It also gave a GI50 [7] of 7.9 µM, a TGI [7] of 70.8 µM and a GI50 [8] of 4.8 µM. The TGI [8] was 60.3 µM, the GI50 [9] was 4.1 µM and the TGI [9] was 61.7 µM.
Molecule `Clc1ccc(-c2cn3nc(Cc4ccccc4)sc3n2)cc1` has a GI50 [1] of 4.6 µM, an LC50 [1] of 30.9 µM and a TGI [1] of 10.5 µM. It also gave an LC50 (concentration causing 50% net cell kill) [2] of 95.5 µM, a GI50 [2] of 2.1 µM and a TGI [2] of 23.4 µM. For the same molecule, the Activity (REH [10]) was “Active”, the Activity (REH [11]) was “Active” and the GI50 [3] was 2.9 µM. The TGI [3] was 8.1 µM, the CC50 ([3]; read-out: LC50 (the source's name)) was 23.4 µM and the GI50 [4] was 7.6 µM. For the same molecule, the LC50 (concentration killing 50% of cells) [4] was 57.5 µM, the TGI [4] was 20.9 µM and the Activity (NALM-6) was “Active”. The Activity (K562) was “Active”, the GI50 [5] was 3.7 µM and the LC50 [5] was 21.9 µM. It also gave a TGI [5] of 8.9 µM, a GI50 [6] of 5 µM and an LC50 [6] of 34.7 µM. The TGI [6] was 13.8 µM, the GI50 [7] was 2.6 µM and the LC50 [7] was 15.1 µM. The TGI [7] was 5.9 µM, the GI50 [8] was 4 µM and the LC50 [8] was 49 µM. For the same molecule, the TGI [8] was 12 µM, the GI50 [9] was 2.2 µM and the TGI [9] was 5.3 µM. It also gave a CC50 [9] of 14.1 µM.
`N#CSc1c(-c2ccccc2)nc2sc(Cc3ccccc3)nn12` showed a GI50 [1] of 9.8 µM, an LC50 [1] of 97.7 µM and a TGI [1] of 79.4 µM. For the same molecule, the GI50 [2] was 13.5 µM, the TGI [2] was 57.5 µM and the GI50 [3] was 15.5 µM. For the same molecule, the TGI [3] was 40.7 µM, the GI50 [4] was 6 µM and the LC50 (concentration killing 50% of cells) [4] was 97.7 µM. For the same molecule, the TGI [4] was 75.9 µM, the GI50 [5] was 20.9 µM and the TGI [5] was 85.1 µM. It also gave a GI50 [6] of 4.4 µM, a TGI [6] of 77.6 µM and a GI50 [7] of 15.1 µM. The LC50 [7] was 95.5 µM, the TGI [7] was 70.8 µM and the GI50 [8] was 7.4 µM. The TGI [8] was 75.9 µM, the GI50 [9] was 11.2 µM and the TGI [9] was 91.2 µM.
With `O=Cc1c(-c2ccc(F)cc2)nc2sc(CCC3CCCCC3)nn12` the GI50 [1] was 12.3 µM, the TGI [1] was 97.7 µM and the GI50 [2] was 10.2 µM. It also gave a TGI [2] of 70.8 µM, a GI50 [3] of 7.4 µM and a GI50 [4] of 13.2 µM. For the same molecule, the TGI [4] was 75.9 µM, the GI50 [5] was 21.9 µM and the TGI [5] was 87.1 µM. The GI50 [6] was 7.1 µM, the TGI [6] was 67.6 µM and the GI50 [7] was 14.1 µM. For the same molecule, the TGI [7] was 93.3 µM, the GI50 [8] was 11.8 µM and the TGI [8] was 61.7 µM. For the same molecule, the GI50 [9] was 5.9 µM and the TGI [9] was 63.1 µM.
